# ChEMBL document CHEMBL4184179, “Synthesis and biological evaluation of novel synthetic chalcone derivatives as anti-tumor agents targeting Cat L and Cat K” (Bioorg Med Chem, 2018)
# Experiments:
# [1] = system: HCT-116; assay: Antiproliferative activity against human HCT116 cells after 48 hrs by MTT assay; type: functional, cell-based; details: for IC50: HCT-116, 48 h
# Procedure, shortened: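 Cells grown in RPMI 1640 with 10% FBS; about 4×10^3 cells per well seeded, held 24 h at 37°C in 5% CO2, then exposed to compounds at six concentrations (0.001–100 μM) for 48 h. MTT added at 0.5 mg/mL final for 4 h at 37°C, formazan dissolved in DMSO, absorbance read at 540 nm.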
# [2] = system: MCF7; assay: Antiproliferative activity against human MCF7 cells after 48 hrs by MTT assay; type: functional, cell-based; details: for IC50: MCF7, 48 h
# [3] = system: 143B; assay: Antiproliferative activity against human 143B cells after 48 hrs by MTT assay; type: functional, cell-based
# [4] = target: T1, Cathepsin K (Homo sapiens) (UniProt P43235); assay: Inhibition of recombinant human Cathepsin-K at 5 uM preincubated for 15 mins followed by Z-Phe-Arg-AMC addition measured after 30 mins by fluorescence assay relative to control
# T1 sequence (whole entry): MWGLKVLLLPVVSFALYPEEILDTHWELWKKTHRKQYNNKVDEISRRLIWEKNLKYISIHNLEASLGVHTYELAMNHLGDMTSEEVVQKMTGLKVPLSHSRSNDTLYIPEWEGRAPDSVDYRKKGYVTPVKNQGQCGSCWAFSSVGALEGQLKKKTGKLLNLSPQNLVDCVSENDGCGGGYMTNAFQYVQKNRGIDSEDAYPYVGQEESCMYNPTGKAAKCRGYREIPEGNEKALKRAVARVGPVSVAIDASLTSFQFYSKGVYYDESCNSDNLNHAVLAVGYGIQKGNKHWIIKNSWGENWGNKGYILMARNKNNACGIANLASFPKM
# Procedure, shortened: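 Recombinant human Cat K (5.5 ng/mL) in 50 mM sodium acetate, 2.5 mM EDTA, 1 mM DTT, pH 6.0, preincubated with compound (5 μM screen) 15 min at 37°C. Reaction started with Z-Phe-Arg-AMC (10 μM, as added). Fluorescence (ex 355/em 460 nm) read after 30 min; inhibition rate calculated from intensity.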
# [5] = target: Procathepsin L (Homo sapiens) (UniProt P07711); assay: Inhibition of Cathepsin-L (unknown origin) at 5 uM preincubated for 15 mins followed by Z-Phe-Arg-AMC addition measured after 30 mins by fluorescence assay relative to control
# Procathepsin L (Homo sapiens), sequence (P07711 114-333 limits assumed): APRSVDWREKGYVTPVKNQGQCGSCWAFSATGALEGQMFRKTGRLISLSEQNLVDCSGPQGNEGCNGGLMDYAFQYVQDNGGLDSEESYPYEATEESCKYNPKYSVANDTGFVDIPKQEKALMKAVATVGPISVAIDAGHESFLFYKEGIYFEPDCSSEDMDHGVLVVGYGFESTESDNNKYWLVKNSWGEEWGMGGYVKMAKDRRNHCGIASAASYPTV
# Procedure, shortened: (§1)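 Run as for the Cat K assay: enzyme in 50 mM sodium acetate, 2.5 mM EDTA, 1 mM DTT, pH 6.0, compounds screened at 5 μM, 15 min preincubation at 37°C, substrate added, fluorescence (ex 355/em 460 nm) read at 30 min. Substrates: Cat B Z-Arg-Arg-AMC; Cat S Ac-Lys-Gln-Lys-Leu-Arg-AMC; Cat L as for Cat K.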
# [6] = target: Cathepsin B (Homo sapiens) (UniProt P07858); assay: Inhibition of Cathepsin-B (unknown origin) at 5 uM preincubated for 15 mins followed by Z-Arg-Arg-AMC addition measured after 30 mins by fluorescence assay relative to control; procedure, shortened: as §1
# [7] = target: Cathepsin S (Homo sapiens) (UniProt P25774); assay: Inhibition of Cathepsin-S (unknown origin) at 5 uM preincubated for 15 mins followed by Ac-Lys-Gln-Lys-Leu-Arg-AMC addition measured after 30 mins by fluorescence assay relative to control; procedure, shortened: as §1
# Cathepsin S (Homo sapiens), sequence (P25774 115-331 limits assumed): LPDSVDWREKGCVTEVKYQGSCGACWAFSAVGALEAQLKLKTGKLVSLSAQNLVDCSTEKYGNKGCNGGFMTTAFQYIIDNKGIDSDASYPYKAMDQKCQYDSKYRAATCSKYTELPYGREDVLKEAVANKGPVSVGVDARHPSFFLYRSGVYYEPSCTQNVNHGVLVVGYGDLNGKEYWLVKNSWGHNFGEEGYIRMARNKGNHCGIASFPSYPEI
Compound,IC50 [1] [nM],IC50 [2] [µM],IC50 [3] [µM],inhibition [4] [%],inhibition [5] [%],inhibition [6] [%],inhibition [7] [%],Activity [1],Activity [2],Activity [3]
COc1ccc(C(=O)Nc2cccc(/C=C/C(=O)c3nc4ccccc4[nH]3)c2)cc1,4880,20.1,6.33,,,,,,,
O=C(Nc1cccc(/C=C/C(=O)c2nc3ccccc3[nH]2)c1)c1ccc(Br)cc1,2220,7,7.31,,,,,,,
O=C(/C=C/c1cccc(NS(=O)(=O)c2cccc(Cl)c2)c1)c1nc2ccccc2[nH]1,737,4.16,2.51,89.2,78.9,15.2,52.6,,,
O=C(Nc1cccc(/C=C/C(=O)c2nc3ccccc3[nH]2)c1)c1cccc(Br)c1,1560,5.21,4.62,,,,,,,
CC(C)C[C@H](NC(=O)[C@@H]1O[C@H]1C(=O)O)C(=O)NCCCCN=C(N)N,,,,100,100,100,,,,
CC(C)(F)C[C@H](C[C@@H](c1ccc(-c2ccc(S(C)(=O)=O)cc2)cc1)C(F)(F)F)C(=O)NC1(C#N)CC1,> 100000,45.4,12.7,100,71.3,100,100,,,
O=C(Nc1cccc(/C=C/C(=O)c2nc3ccccc3[nH]2)c1)c1ccccc1,2440,11.2,8.34,,,,,,,
COc1cccc(C(=O)Nc2cccc(/C=C/C(=O)c3nc4ccccc4[nH]3)c2)c1,3680,17.8,4.61,,,,,,,
CC(=O)O[C@H]1C(=O)[C@@]2(C)[C@H]([C@H](OC(=O)c3ccccc3)[C@]3(O)C[C@H](OC(=O)[C@H](O)[C@@H](NC(=O)c4ccccc4)c4ccccc4)C(C)=C1C3(C)C)[C@]1(OC(C)=O)CO[C@@H]1C[C@@H]2O [PACLITAXEL],14,,,,,,,,,
O=C(/C=C/c1ccccc1)c1nc2ccccc2[nH]1,,,,37.9,35.4,10.1,13,,,
O=c1[nH]cc(F)c(=O)[nH]1 [FLUOROURACIL],8640,32.6,25.2,,,,,,,
Cc1ccccc1C(=O)Nc1cccc(/C=C/C(=O)c2nc3ccccc3[nH]2)c1,1870,5.87,8.29,,,,,,,
O=C(/C=C/c1cccc(NS(=O)(=O)c2ccccc2Cl)c1)c1nc2ccccc2[nH]1,987,4.28,4.79,86.5,62.9,32.5,45.7,,,
O=C(/C=C/c1cccc(NS(=O)(=O)c2cc(Cl)cc(Cl)c2)c1)c1nc2ccccc2[nH]1,2840,20,5.95,,,,,,,
Cc1cc(C)cc(C(=O)Nc2cccc(/C=C/C(=O)c3nc4ccccc4[nH]3)c2)c1,1550,24.6,4.01,,,,,,,
Cc1cccc(C(=O)Nc2cccc(/C=C/C(=O)c3nc4ccccc4[nH]3)c2)c1,1420,5.59,4.88,78,88.5,41.3,45.2,,,
O=C(Nc1cccc(/C=C/C(=O)c2nc3ccccc3[nH]2)c1)c1cc(Cl)cc(Cl)c1,1640,> 100,3.66,,,,,,,
O=C(Nc1cccc(/C=C/C(=O)c2nc3ccccc3[nH]2)c1)c1ccc(Cl)cc1,2270,8.41,7.44,,,,,,,
O=C(/C=C/c1cccc(NS(=O)(=O)c2ccc(Cl)cc2)c1)c1nc2ccccc2[nH]1,1960,3.82,7.45,58.1,58,23.8,89.3,,,
Cc1ccccc1S(=O)(=O)Nc1cccc(/C=C/C(=O)c2nc3ccccc3[nH]2)c1,955,4.13,4.06,91.3,71.3,40,47.8,,,
O=C(Nc1cccc(/C=C/C(=O)c2nc3ccccc3[nH]2)c1)c1cccc(C(F)(F)F)c1,3360,21.5,9.57,,,,,,,
Cc1cc(C)cc(S(=O)(=O)Nc2cccc(/C=C/C(=O)c3nc4ccccc4[nH]3)c2)c1,1220,4.57,3.33,,,,,,,
Cc1cccc(S(=O)(=O)Nc2cccc(/C=C/C(=O)c3nc4ccccc4[nH]3)c2)c1,597,0.886,0.791,93.5,92.3,45.6,50.1,Dose-dependent effect,Dose-dependent effect,Dose-dependent effect
O=C(/C=C/c1cccc(NC(=O)c2ccccc2Cl)c1)c1nc2ccccc2[nH]1,1280,4.57,3.69,,,,,,,
Cc1ccc(S(=O)(=O)Nc2cccc(/C=C/C(=O)c3nc4ccccc4[nH]3)c2)cc1,1990,3.22,3.22,86,93.8,34.3,22,,,
O=C(/C=C/c1cccc(NC(=O)c2ccccc2Br)c1)c1nc2ccccc2[nH]1,1680,4.52,6.05,,,,,,,
CCCNC(=O)[C@H]1O[C@@H]1C(=O)N[C@H](C(=O)N1CCC[C@H]1C(=O)O)[C@@H](C)CC,,,,,,100,,,,
Cc1ccc(S(=O)(=O)Nc2cccc(/C=C/C(=O)c3nc4ccccc4[nH]3)c2)cc1C,2230,5.86,5.05,,,,,,,
Cc1ccc(C(=O)Nc2cccc(/C=C/C(=O)c3nc4ccccc4[nH]3)c2)cc1,1660,9.69,6.56,,,,,,,
O=C(Nc1cccc(/C=C/C(=O)c2nc3ccccc3[nH]2)c1)c1cccc(Cl)c1,1120,7.83,3.37,73,86,30.5,19.5,,,
